The source made the active and inactive calls. The calls are words filed in the database; no cut-off is given here.
How the values were obtained:
[1] = system: CCRF-CEM; assay: Antitumor activity against human CCRF-CEM cells xenografted in SCID mouse assessed as reduction in tumor growth at 50 mg/kg, ip administered daily for 5 days with 2 days interval for 18 days; assay type: functional, organism-based; conditions: time 18.0 day
In short: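 SCID mice aged 8-10 weeks, in individually ventilated cages on a 12 h light/dark cycle, autoclaved pellets and water ad libitum. 1×10^5 CEM cells were injected on the back to form palpable tumors, which were minced and regrafted. Compound given 50 mg/kg i.p. on days 1-5, 8-12 and 15-18. Saline vehicle group; doxorubicin 20 mg/kg i.p. reference group. n=6 per group. Tumor volume by caliper every two days as (width)² x length/2.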

[2] = system: CCRF-CEM; assay: Cell cycle arrest in human CCRF-CEM cells assessed as decrease in accumulation at G0/G1 phase measured after 72 hrs by NIM-DAPI staining based flow cytometry; assay type: functional
In short: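 An asynchronous CEM culture was seeded at 100,000 cells/well in 1 mL complete RPMI and exposed to 10, 25 or 50 μM for 72 h. Controls were untreated cells, DMSO and hydrogen peroxide. Cells were pelleted at 262 g, resuspended, and stained with NIM-DAPI, which permeabilizes and stains DNA in one step. About 100,000 events per sample were read by flow cytometry. Triplicates.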

[3] = Selectivity index, ratio of IC50 for human WBC to CC50 for human CCRF-CEM cells
In short: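 Donor blood was layered on HiSep and centrifuged at 400×g for 30 min; mononuclear cells were washed and RBC-lysed to give WBCs. WBCs were seeded overnight at 37 °C, 5% CO2, then exposed to 2.5–100 µM for 48 h. MTT was added for 4 h at 37 °C, formazan was dissolved in DMSO and A570 read. The CEM CC50 came from a 48 h Hoechst/PI imaging assay.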

O=C(CN1C(=O)S/C(=C/c2ccco2)C1=O)Nc1nc2ccccc2s1
Activity [1]: Active
Activity [2]: Dose-dependent effect
Ratio IC50 [3]: 107

From ChEMBL document CHEMBL4765368, “Structure guided design and synthesis of furyl thiazolidinedione derivatives as inhibitors of GLUT 1 and GLUT 4, and evaluation of their anti-leukemic potential” (Eur J Med Chem, 2020)
